We go through 7 compounds from ChEMBL document CHEMBL4177768, “Synthesis and Biological Evaluation of Derivatives of Indoline as Highly Potent Antioxidant and Anti-inflammatory Agents” (J Med Chem, 2018).

The structures appear in SMILES notation. Activity calls are given as the source filed them. The rule behind the calls is not given here.

Data set [1] relates to RAW264.7. As to the kind of experiment: Antiinflammatory activity in mouse RAW264.7 cells assessed as reduction in LPS-induced TNF-alpha production at 1 pM to 100 nM incubated for 2 hrs prior to LPS challenge measured after 8 hrs by ELISA. Type of data set: functional, cell-based. In a few lines:
(§1)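 RAW 264.7 macrophages were plated at 1×10^5 per well, grown overnight and washed with PBS. Compounds in water (final 1 pM-100 nM, medium with 2% FCS) were added 2 h at 37 °C before E. coli 0111:B4 LPS, 2.5 µg/mL. TNF-α was sampled at 8 h; IL-6 and nitrite (Griess) at 24 h. ELISA was used for cytokines. Values are % of the LPS + medium value in each experiment. Budesonide was the reference. 2-3 experiments, 6 wells per concentration.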

The subject of data set [2] is RAW264.7. The data set can be described thus: Antiinflammatory activity in mouse RAW264.7 cells assessed as reduction in LPS-induced IL6 production at 1 pM to 100 nM incubated for 2 hrs prior to LPS challenge measured after 24 hrs by ELISA. Type of data set: functional, cell-based. The gist of the method:
as §1

For data set [3], the system named is RAW264.7. As to the kind of experiment: Antiinflammatory activity in mouse RAW264.7 cells assessed as reduction in LPS-induced nitric oxide production at 1 pM to 100 nM incubated for 2 hrs prior to LPS challenge measured after 24 hrs by Griess assay. Type of data set: functional, cell-based. In a few lines:
as §1

The test system of data set [4] is RAW264.7. The data set can be described thus: Cytoprotective activity against H2O2-induced oxidative stress in mouse RAW264.7 cells assessed as cell viability at 100 nM incubated for 2 hrs prior to H2O2 addition measured after 24 hrs by MTT assay (reference value: 68 to 72.8%). Format: functional. The settings on record: read-out: Activity.
The subject of data set [5] is RAW264.7. As to the kind of experiment: Cytoprotective activity against H2O2-induced oxidative stress in mouse RAW264.7 cells assessed as cell viability at 10 nM incubated for 2 hrs prior to H2O2 addition measured after 24 hrs by MTT assay (reference value: 68 to 72.8%). Type of data set: functional. The settings on record: read-out: Activity.
Data set [6] deals with RAW264.7. As to the kind of experiment: Cytoprotective activity against H2O2-induced oxidative stress in mouse RAW264.7 cells assessed as decrease in LDH release at 1 pM incubated for 2 hrs prior to H2O2 addition by colorimetric assay relative to control. On the set-up: scale not given: the % may be the effect or the level left.
In data set [7] the test system is RAW264.7. As to the kind of experiment: Cytoprotective activity against H2O2-induced oxidative stress in mouse RAW264.7 cells assessed as decrease in LDH release at 1 pM incubated for 2 hrs prior to H2O2 addition by colorimetric assay relative to control. Format: functional. On the set-up: scale not given: the % may be the effect or the level left. In a few lines: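 RAW 264.7 cells were seeded and pretreated with compound before H2O2 100 µM, in serum-free medium. Collected medium was centrifuged and incubated with reaction mix 30 min at room temperature. LDH was measured as NADH formation by colorimetric read at 490 nm. n = 8-10 replicates per concentration.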

Data set [8] concerns RAW264.7. The data set can be described thus: Cytoprotective activity against H2O2-induced oxidative stress in mouse RAW264.7 cells assessed as decrease in caspase-3 activity at 1 pM incubated for 4 hrs prior to H2O2 addition measured after 90 mins by caspase-GloR reagent-based luminescence assay relative to control. Format: functional. More on the design: scale not given: the % may be the effect or the level left. The gist of the method: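 RAW 264.7 macrophages were pretreated with compound (1 pM or 1 nM) 4 h before H2O2 100 µM. Medium was replaced with fresh DMEM after 90 min and plates were incubated overnight. Caspase-Glo 3/7 reagent was added and luminescence read after 30 min at room temperature. Mean ± SD, 4-6 replicates.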

Data set [9] deals with RAW264.7. As to the kind of experiment: Cytoprotective activity against H2O2-induced oxidative stress in mouse RAW264.7 cells assessed as cell viability at 1 pM incubated for 2 hrs prior to H2O2 addition measured after 24 hrs by MTT assay (reference value: 68 to 72.8%). The settings on record: read-out: Activity. Type of data set: functional.
Data set [10] can be described thus: Cytotoxicity against mouse RAW264.7 cells assessed as cell viability at 10^-10 M after 24 hrs by MTT assay relative to control. Type of data set: cell-based. The settings on record: read-out: Activity. The gist of the method: (§2)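 RAW 264.7 cells, seeded at 1×10^4 cells/mL and incubated 24 h, were exposed to compound from 1 pM to 100 nM. Viability was read by MTT (final 0.5 mg/mL, 1 h at 37 °C), with formazan dissolved in DMSO and OD at 570 nm. Results are compared with medium-only cells.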

Data set [11] is described as follows: Cytotoxicity against mouse RAW264.7 cells assessed as cell viability at 10^-9 M after 24 hrs by MTT assay relative to control. Format: cell-based. The settings on record: read-out: Activity. The gist of the method: as §2
Data set [12] in a line: Cytotoxicity against mouse RAW264.7 cells assessed as cell viability at 10^-7 M after 24 hrs by MTT assay relative to control. Type of data set: cell-based. The settings on record: read-out: Activity. In a few lines: as §2
Data set [13] can be described thus: Cytotoxicity against mouse RAW264.7 cells assessed as cell viability at 10^-11 M after 24 hrs by MTT assay relative to control. Type of data set: cell-based. The settings on record: read-out: Activity. In a few lines: as §2
A short description of data set [14]: Cytotoxicity against mouse RAW264.7 cells assessed as cell viability at 10^-8 M after 24 hrs by MTT assay relative to control. Type of data set: cell-based. The settings on record: read-out: Activity. In a few lines:
as §2

Data set [15] can be described thus: Cytotoxicity against mouse RAW264.7 cells assessed as cell viability at 10^-12 M after 24 hrs by MTT assay relative to control. Format: cell-based. The settings on record: read-out: Activity. The gist of the method:
as §2

In data set [16] the test system is RAW264.7. As to the kind of experiment: Antiinflammatory activity in mouse RAW264.7 cells assessed as reduction in LPS-induced TNF-alpha production at 100 pM incubated for 2 hrs prior to LPS challenge measured after 8 hrs by ELISA. More on the design: scale not given: the % may be the effect or the level left. Format: functional. The gist of the method: as §1

Data set [17] concerns RAW264.7. As to the kind of experiment: Antiinflammatory activity in mouse RAW264.7 cells assessed as reduction in LPS-induced IL-6 production at 100 pM incubated for 2 hrs prior to LPS challenge measured after 24 hrs by ELISA. More on the design: scale not given: the % may be the effect or the level left. Format: functional. In a few lines: as §1
The subject of data set [18] is Mus musculus. The data set can be described thus: Antiinflammatory activity in Balb/C mouse assessed as reduction in LPS-induced IL6 production in brain at 0.1 to 10 umol/kg, sc administered LPS 15 mins post compound treatment measured after 4 hrs by ELISA. Type of data set: functional, organism-based.
Data set [19] has as its system Mus musculus. As to the kind of experiment: Antiinflammatory activity in Balb/C mouse assessed as reduction in LPS-induced TNF-alpha production in spleen at 1 umol/kg, sc administered LPS 15 mins post compound treatment measured after 4 hrs by ELISA. Format: functional, organism-based. The gist of the method: (§3)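 Male Balb/C mice, 7-8 weeks old, given compound sc (0.1, 1 or 10 µmoles/kg) or saline. LPS 10 mg/kg was given ip 15 min later, and mice were killed 4 h after that. Spleens were homogenized in PBS with protease inhibitor and centrifuged at 14,000 g, 4 °C. Cytokines in plasma and tissue supernatants were measured by ELISA, with protein by BCA. Dexamethasone 5.6 µmoles/kg was the reference. n = 8-10 mice per treatment.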

Data set [20] concerns Mus musculus. As to the kind of experiment: Antiinflammatory activity in Balb/C mouse assessed as reduction in LPS-induced IL6 production in spleen at 1 umol/kg, sc administered LPS 15 mins post compound treatment measured after 4 hrs by ELISA. Format: functional, organism-based. In a few lines: as §3
For data set [21], the system named is Mus musculus. The data set can be described thus: Antiinflammatory activity in Balb/C mouse assessed as reduction in LPS-induced TNF-alpha production in plasma at 1 umol/kg, sc administered LPS 15 mins post compound treatment measured after 4 hrs by ELISA. Type of data set: functional, organism-based. The gist of the method: as §3
The subject of data set [22] is Mus musculus. The data set can be described thus: Antiinflammatory activity in Balb/C mouse assessed as reduction in LPS-induced IL6 production in liver at 0.1 to 10 umol/kg, sc administered LPS 15 mins post compound treatment measured after 4 hrs by ELISA. Type of data set: functional, organism-based.
In data set [23] the test system is RAW264.7. As to the kind of experiment: Antiinflammatory activity in mouse RAW264.7 cells assessed as reduction in LPS-induced nitric oxide production at 100 pM incubated for 2 hrs prior to LPS challenge measured after 24 hrs by Griess assay. On the set-up: scale not given: the % may be the effect or the level left. Format: functional. In a few lines:
as §1

Data set [24] concerns Mus musculus. As to the kind of experiment: Antiinflammatory activity in Balb/C mouse assessed as reduction in LPS-induced IL6 production in plasma at 1 umol/kg, sc administered LPS 15 mins post compound treatment measured after 4 hrs by ELISA. Type of data set: functional, organism-based. In a few lines: as §3

With `CC(C)NC(=O)CCN1CCc2ccc(F)cc21`, the result in the data set on RAW264.7 [1], in the data set with RAW264.7 [2] and in the data set with RAW264.7 [3] was inactive. Besides, in the data set with RAW264.7 [4], the viability at 0.1 µM turned out to be 86.9%.

As for `COC(=O)CCN1CCc2ccc(C)cc21`, the result in the data set on RAW264.7 [1], in the data set on RAW264.7 [2] and in the data set on RAW264.7 [3] was inactive. For the same compound, the viability at 0.01 µM in the data set with RAW264.7 [5] is 87.2%.

As to `COC(=O)CCN1CCc2cc(OC)ccc21.Cl`, the results for the Activity in the data set with RAW264.7 [6], with RAW264.7 [7] and in the data set with RAW264.7 [8] were 16%, 16% and 60%, respectively. In the data set on RAW264.7 [9], the viability at 1 pM was found to be 91%. The outcome in the data set with RAW264.7 [3] was Active.

For the compound `c1ccc2c(c1)CCN2` [INDOLINE], the viability at 0.01 µM in the data set on RAW264.7 [5] amounted to 90.4%.

For the compound `CC(C)NC(=O)CCN1CCc2cc(Cl)ccc21`, the viability at 24 h, 0.0001 µM in data set [10] worked out at 98.2%. The viability at 24 h, 0.001 µM in [11] was found to be 97.9%. Also, the viability at 24 h, 0.1 µM in data set [12] came out at 103%. Moreover, the outcome in the data set with RAW264.7 [1], with RAW264.7 [2] and in the data set on RAW264.7 [3] was inactive. Also, the viability at 1 pM in the data set with RAW264.7 [9] turned out to be 95.7%. Besides, the viability at 24 h, 1e-05 µM in [13] amounted to 96.3%. The viability at 24 h, 0.01 µM in [14] came out at 104%. The viability at 24 h, 1e-06 µM in data set [15] was 95.6%.

`Cc1ccc(S(C)(=O)=O)cc1.Cc1ccc(S(C)(=O)=O)cc1.NCCCN1CCc2cccc(OCc3ccccc3)c21`: the Activity entry with RAW264.7 [1] and in the data set with RAW264.7 [3] was “Dose-dependent effect” each time. Further, the outcome in the data set with RAW264.7 [8] was inactive. For the same compound, the viability at 0.1 µM in the data set on RAW264.7 [4] is 79.3%.

Consider `COc1ccc2c(c1)CCN2CCCO.Cl`, for which the Activity in the data set on RAW264.7 [16], with RAW264.7 [17] and in the data set with RAW264.7 [23] was 50% throughout. Besides, the viability at 24 h, 0.0001 µM in [10] was 93.9%. The viability at 24 h, 0.001 µM in data set [11] was determined as 95.3%. In addition, the viability at 24 h, 0.1 µM in data set [12] amounted to 91.9%. In addition, the result in the data set with Mus musculus [18], in the data set on RAW264.7 [1], in the data set with Mus musculus [19], in the data set on Mus musculus [20], in the data set with RAW264.7 [2] and in the data set with Mus musculus [21] was Active. Moreover, the outcome in the data set on RAW264.7 [3], in the data set on Mus musculus [22] and with Mus musculus [24] was Active. The viability at 1 pM in the data set on RAW264.7 [9] stood at 95.6%. Further, the viability at 24 h, 1e-05 µM in [13] worked out at 93.4%. For the same compound, the viability at 24 h, 0.01 µM in [14] came to 91.4%. For the same compound, the viability at 24 h, 1e-06 µM in data set [15] was 91.9%.
